In PubChem BioAssay AID373 (The Scripps Research Institute Molecular Screening Center, 2006):
About 60 (0.1%) of roughly 60,000 compounds were called active.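 Rule for the calls: active = activation above the screen-wide mean plus 3 SD (cut at about 4.5% in these data, passing the limit was not always enough); inactive = the rest, inconclusive results apart.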 What follows is part of a selection rich in actives, with near analogues and random picks from the rest.

Biological target: Sphingosine 1-phosphate receptor 3 (Homo sapiens) (UniProt Q99500)
Sequence (Q99500 whole entry, looked up): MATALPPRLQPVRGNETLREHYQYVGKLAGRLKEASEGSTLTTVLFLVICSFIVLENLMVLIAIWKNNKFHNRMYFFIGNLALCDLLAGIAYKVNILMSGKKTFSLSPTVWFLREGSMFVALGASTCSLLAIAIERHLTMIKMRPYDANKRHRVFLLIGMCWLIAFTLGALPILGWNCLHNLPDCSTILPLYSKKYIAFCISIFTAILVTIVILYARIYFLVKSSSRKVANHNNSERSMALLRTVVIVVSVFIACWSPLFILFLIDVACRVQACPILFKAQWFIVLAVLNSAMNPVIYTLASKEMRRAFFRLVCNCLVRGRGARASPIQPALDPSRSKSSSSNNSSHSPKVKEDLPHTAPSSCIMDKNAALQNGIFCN
Experiment: activators of S1P3 receptor signaling – cell-based, primary and confirmation, NFAT-BLA reporter, primary screen (AID 373)
Conditions: S1P3 NFAT-BLA reporter cells, agonism, FRET ratio, at 4.5 µM, active compounds read high, relative to 1 µM S1P, basal subtracted
Procedure, shortened: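 Material: Human S1P3 NFAT-BLA reporter CHO cells | Incubation: Overnight plating, 4 h compound 37 °C, 2 h substrate RT | Signal: FRET β-lactamase substrate fluorescence, excitation 405 nm, 460/535 nm emission ratio, background-subtracted | Compound: 4.5 µM final, single dose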

activation, inactive:
CCOc1ccc(CNC(=O)C2CC(=O)N(C3CCCC3)C2)cc1OC (configuration not stated) 0.9%
O=C1CCC(Cc2ccccc2)N1 (configuration not stated) 0.3%
CCCCOc1ccc(-c2nnc(-c3ccco3)o2)cc1 -0.5%
COC(=O)N1CN(C(=O)OC)CN(C(=O)OC)C1 -0.2%
COC(=O)CN(c1nc(C)c(Cl)c(OC)n1)S(=O)(=O)c1ccc(C)cc1 -1.1%
O=C(O)c1ccc(NS(=O)(=O)c2cccc3nsnc23)cc1 -0.5%
Cn1c(=O)[nH]c(=O)c2c1nc(Br)n2CCCCSc1nc2ccccc2o1 -1.6%
O=C(NCCN1CCOCC1)c1ccc2c(c1)ncn2C1CCCC1 -0.2%
COc1cccc(OCC(=O)Nc2ccccc2C(N)=O)c1 -1.1%
CCOC(=O)N1CCN(C(=O)c2cc3c(-c4ccc(Cl)cc4)nn(C)c3s2)CC1 -1.5%
Cc1cc(C)c2nc(SCCC#N)nc(C)c2c1 -0.8%
c1cc(-c2nn[nH]n2)ccc1CN1CCCCC1 -0.2%
N#CC(C(N)=O)=C1CCC2(CC1)OCCCCO2 -0.6%
CC(CNC(=O)c1ccc(Br)o1)NC(=O)c1ccc(Br)o1 (configuration not stated) -0.8%
Cc1ccc(OCC(=O)Nc2ccc(-c3nc4ncccc4o3)cc2)cc1 0.4%
O=c1c2ccccc2[nH]c(=S)n1CCN1CCC(=C(c2ccc(F)cc2)c2ccc(F)cc2)CC1 -2.2%
Cc1cc(NC(=O)CCC(=O)N(c2ccccc2)C(C(=O)NC2CCCC2)c2ccncc2)no1 (configuration not stated) -0.2%
O=C(OCCO)c1cc(Cl)c(C(=O)OCCO)cc1Cl -1.2%
Cc1cccc(NC(=O)C2CCN(S(=O)(=O)c3cccc4cccnc34)CC2)c1 -0.2%
CN(C)c1ccnc2sc3c(=O)n(Cc4ccccc4)cnc3c12 -1.9%
CCN1C(=O)/C(=C2\SC(N3CCCCC3)=NC2=O)c2ccccc21 -0.5%
COc1ccc2c(c1OC)C(=O)OC2c1c(O)nc(SC)n(-c2ccccc2)c1=O (configuration not stated) -2.9%
CCc1nnc(NC(=O)c2cccs2)s1 0.7%
COc1ccc(C(=O)N(CCN2CCOCC2)CC(=O)NC2CCCC2)cc1OC 0.6%
CCn1c(=O)cc(O)c2ccccc21 0.7%
CCOC(=O)C1=C(C)N=c2s/c(=C\C(=O)OC)c(=O)n2C1c1ccc(OC)cc1 (configuration not stated) -0.8%
O=C(CCc1ccccc1)Nc1cccc(-c2nnc(-c3ccco3)o2)c1 -0.9%
CCc1cc(=O)oc2cc(C)cc(OC(C)C(=O)O)c12 (configuration not stated) -0.4%
COc1ccc(Cn2nnc3c(=O)[nH]c(C4CCN(C(=O)c5ccccc5Cl)CC4)nc32)cc1 -0.1%
COc1ccc(N2C(=O)C3CCCN3C2c2cccc(OC)c2)cc1 (configuration not stated) -0.5%
Cc1ccc(C(=O)Nc2nnc(-c3cccs3)s2)cc1C -0.6%
COc1ccccc1NC(=O)CN1CCN(S(=O)(=O)c2ccc(Br)cc2)CC1 -0.8%
Cc1ccc(C(C(=O)NCc2ccco2)N(CC2CCCO2)C(=O)Cn2nnc3ccccc32)cc1 (configuration not stated) -0.7%
CC1CCN(Cc2nc3c(c(=O)n(C)c(=O)n3C)n2Cc2cccc3ccccc23)CC1 -0.5%
COC(=O)Cn1c(=NC(=O)CSCC(=O)Nc2cc(C)on2)sc2ccccc21 -0.5%
COC(=O)c1c(-c2ccc(C)cc2)csc1N -0.4%
CCOC(=O)N1CCN(CC(=O)c2ccc3c(c2)CCN3)CC1 0%
CC(C)(C)c1ccc(NC(=O)NCc2ccco2)cc1 -0.2%
CC(=O)CCS(=O)(=O)c1ccc(C)c(C)c1 -3%
COC(=O)c1ccc(CSc2nncn2C)cc1 -1.1%
CCn1cc(C(=O)NCC2CCCO2)c(=O)c2cc(S(=O)(=O)N3CCCCC3)ccc21 (configuration not stated) -0.3%
O=c1oc2c(CN3CCCCC3)c(O)ccc2c2c1CCCCC2 -1%
